Consider 33 compounds from ChEMBL document CHEMBL2311323, “Synthesis and biological evaluation of N-alkyl-N-(4-methoxyphenyl)pyridin-2-amines as a new class of tubulin polymerization inhibitors” (Bioorg Med Chem, 2013).

Some results are limits rather than exact numbers.

The test system of test [1] is DU-145. In words: Growth inhibition of human DU145 cells by SRB assay. Type of test: functional. A digest of the protocol: (§1)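 Sulforhodamine B staining of human tumor cell lines: A-549 lung carcinoma, KB nasopharyngeal epidermoid carcinoma, P-gp-expressing vincristine-resistant KB (KBVIN) and DU145 prostate cancer. GI50 is the molar concentration giving 50% growth inhibition, reported as mean ± SD from at least triplicate runs.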

The nature of test [2]: Growth inhibition of human KBVIN cells by SRB assay. It is filed as functional. An outline of the steps:
as §1

Test [3] deals with KB. In words: Growth inhibition of human KB cells by SRB assay. It is filed as functional. An outline of the steps:
as §1

For test [4], the system named is A549. In words: Growth inhibition of human A549 cells by SRB assay. Type of test: functional. A digest of the protocol:
as §1

Test [5] has as its system DU-145. Briefly: Growth inhibition of human DU145 cells at 20 ug/mL by SRB assay. Type of test: functional. Conditions: read-out: GI. An outline of the steps:
as §1

Test [6] in a line: Growth inhibition of human KBVIN cells at 20 ug/mL by SRB assay. It is filed as functional. Conditions: read-out: GI. An outline of the steps: as §1
Test [7] relates to KB. In words: Growth inhibition of human KB cells at 20 ug/mL by SRB assay. Type of test: functional. Conditions: read-out: GI. A digest of the protocol: as §1
Test [8] has as its system A549. In words: Growth inhibition of human A549 cells at 20 ug/mL by SRB assay. Conditions: read-out: GI. It is filed as functional. An outline of the steps: as §1
In another test the target is Tubulin (Homo sapiens) (UniProt P68371+Q9H4B7+P0DPH7+P68366+Q13509+Q71U36+P04350+Q3ZCM7+P07437+P68363+Q9BQE3+Q6PEY2+Q13885+Q9BVA1+Q9BUF5). In words: Inhibition of [3H]colchicine binding to tubulin (unknown origin) at 5 uM incubated for 10 mins at 37 degC. Type of test: protein-complex assay.
The next test deals with Tubulin. Briefly: Inhibition of tubulin assembly (unknown origin) pre-incubated with compound for 15 mins before GTP addition measured after 20 mins at 30 degC post GTP addition by turbidimetry. It is filed as protein-complex assay, Homo sapiens. An outline of the steps:
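Turbidity at 350 nm. Tubulin at 1.0 mg/mL (10 µM) was preincubated with varying compound concentrations for 15 min at 30 °C without GTP. Samples were chilled on ice and 0.4 mM GTP added, then moved to 0 °C cuvettes. After a rapid jump to 30 °C, assembly was followed for 20 min. IC50 is the concentration halving the turbidity increase relative to control.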

For the compound `COc1ccc(N(C)c2nc(Cl)ccc2CO)cc1`, the concentration for 50% growth inhibition (GI50) was 1960 nM in the test on DU-145 [1], 2120 nM in test [2], 2260 nM in the test with KB [3] and 3.25 µM in the test with A549 [4].

For the compound `COc1ccc(N(C)c2nc(OC)ccc2[N+](=O)[O-])cc1`, the GI50 was determined as 2700 nM with DU-145 [1], 2830 nM in [2], 3310 nM in the test on KB [3] and 3.27 µM in the test with A549 [4].

On to `COc1ccc(N(C)c2nc(C(F)(F)F)ccc2-c2nnn[nH]2)cc1`, for which the inhibition of growth at 20 µg/mL (with DU-145 [5]; in test [6]; in the test on KB [7]; with A549 [8]) was under 50% in each case.

For the compound `COC(=O)c1ccc(Cl)nc1N(C)c1ccc(OC)cc1`, the inhibition on Tubulin (Homo sapiens) was 80%. Moreover, at Tubulin, the IC50 was determined as 1400 nM. Besides, the GI50 with DU-145 [1] was 210 nM; in test [2], 200 nM; in the test with KB [3] it was 260 nM; with A549 [4], 0.23 µM.

Turning to `COC(=O)c1ccc(N(C)c2nc(Cl)ccc2[N+](=O)[O-])cc1`, the GI50 in the test with DU-145 [1] is 2220 nM; in test [2], 2870 nM; in the test with KB [3], 2890 nM; in the test with A549 [4] it was 3 µM.

For the compound `CCOC(=O)c1ccc(Cl)nc1N(C)c1ccc(OC)cc1`, the GI50 in the test on DU-145 [1] stood at 1430 nM; in test [2], 1430 nM; with KB [3], 1800 nM; in the test on A549 [4] it was 1.81 µM.

`COc1cc(N(C)c2nc(Cl)ccc2[N+](=O)[O-])cc(OC)c1OC`: the inhibition of growth at 20 µg/mL (in the test on DU-145 [5]; in test [6]; in the test on KB [7]; with A549 [8]) was under 50% each time.

`COC(=O)c1ccc(C(F)(F)F)nc1N(C)c1ccc(OC)cc1` gave an inhibition at Tubulin (Homo sapiens) of 82%. Moreover, at Tubulin, the concentration for half-maximal inhibition (IC50) stood at 1700 nM. Moreover, the GI50 was determined as 250 nM in the test on DU-145 [1], 190 nM in test [2], 410 nM in the test on KB [3] and 0.35 µM in the test on A549 [4].

On to `COc1ccc(N(C)c2nc(C(F)(F)F)ccc2C(=O)OC(C)C)cc1`, for which the inhibition of growth at 20 µg/mL (with DU-145 [5]; in [6]; in the test with KB [7]; in the test with A549 [8]) was under 50% in each case.

As to `COc1ccc(N(C)c2nc(Cl)ccc2C(=O)OC(C)C)cc1`, the GI50 in the test with DU-145 [1] was 17800 nM; in test [2], 17300 nM; in the test on KB [3], 14500 nM; with A549 [4], 22 µM.

Take `COC(=O)c1ccc(OC)nc1N(C)c1ccc(OC)cc1`: the GI50 in the test with DU-145 [1] turned out to be 2450 nM; in test [2], 4020 nM; in the test with KB [3], 4010 nM; in the test with A549 [4], 3.15 µM.

In the case of `COCc1ccc(Cl)nc1N(C)c1ccc(OC)cc1`, the inhibition at Tubulin (Homo sapiens) was determined as 88%. Moreover, the concentration for half-maximal inhibition (IC50) at Tubulin worked out at 1500 nM. The concentration for 50% growth inhibition (GI50) in the test on DU-145 [1] came to 250 nM; in [2] it was 200 nM; in the test on KB [3], 330 nM; with A549 [4], 0.3 µM.

In the case of `COCc1ccc(C(F)(F)F)nc1N(C)c1ccc(OC)cc1`, the concentration for 50% growth inhibition (GI50) came out at 1290 nM with DU-145 [1], 1430 nM in test [2], 1640 nM in the test with KB [3] and 1.2 µM with A549 [4].

In the case of `COc1ccc(N(C)c2nc(C)ccc2[N+](=O)[O-])cc1`, the GI50 with DU-145 [1] worked out at 3350 nM; in [2], 4190 nM; with KB [3], 2920 nM; in the test on A549 [4], 4.42 µM.

Consider `COc1ccc(N(c2nc(Cl)ccc2[N+](=O)[O-])C2CCCC2)cc1`, for which the inhibition of growth at 20 µg/mL (in the test with DU-145 [5]; in test [6]; in the test with KB [7]; in the test with A549 [8]) was under 50% in each case.

As to `COc1ccc(N(C)c2nc(Cl)ccc2C#N)cc1`, the GI50 was 20400 nM in the test on DU-145 [1], 18100 nM in test [2], 22100 nM with KB [3] and 20.4 µM with A549 [4].

In the case of `COc1ccc(N(C)c2nc(C(F)(F)F)ccc2CO)cc1`, the concentration for 50% growth inhibition (GI50) was found to be 1710 nM in the test on DU-145 [1], 1750 nM in test [2], 1920 nM with KB [3] and 2.13 µM in the test on A549 [4].

Turning to `CNC(=O)c1ccc(C(F)(F)F)nc1N(C)c1ccc(OC)cc1`, the inhibition of growth at 20 µg/mL (in the test on DU-145 [5]; in test [6]; in the test on KB [7]; with A549 [8]) was under 50% in each case.

Consider `CC(=O)O[C@H]1C(=O)[C@@]2(C)[C@H]([C@H](OC(=O)c3ccccc3)[C@]3(O)C[C@H](OC(=O)[C@H](O)[C@@H](NC(=O)c4ccccc4)c4ccccc4)C(C)=C1C3(C)C)[C@]1(OC(C)=O)CO[C@@H]1C[C@@H]2O` [PACLITAXEL], for which the concentration for 50% growth inhibition (GI50) was 6.5 nM with DU-145 [1], 1800 nM in test [2], 7.77 nM in the test with KB [3] and 0.00818 µM in the test with A549 [4].

As to `CNc1ccc([N+](=O)[O-])c(N(C)c2ccc(OC)cc2)n1`, the concentration for 50% growth inhibition (GI50) came out at 4450 nM with DU-145 [1], 9630 nM in test [2], 4530 nM with KB [3] and 4.5 µM with A549 [4].

`CNC(=O)c1ccc(Cl)nc1N(C)c1ccc(OC)cc1`: the inhibition of growth at 20 µg/mL (in the test with DU-145 [5]; in test [6]; with KB [7]; in the test with A549 [8]) was under 50% in each case.

For the compound `COc1ccc(N(C)c2nc(Cl)ccc2[N+](=O)[O-])cc1OC`, the 50% growth inhibitory concentration (GI50) in the test with DU-145 [1] came to 15000 nM; in [2], 16500 nM; in the test on KB [3], 16000 nM; with A549 [4] it was 18.4 µM.

On to `COc1ccc(N(C)c2nc(Cl)ccc2C(=O)O)cc1`, for which the inhibition of growth at 20 µg/mL (in the test on DU-145 [5]; in [6]; in the test on KB [7]; in the test with A549 [8]) was under 50% each time.

For the compound `CNc1ccc(C(=O)OC)c(N(C)c2ccc(OC)cc2)n1`, the GI50 in the test with DU-145 [1] came out at 1670 nM; in test [2] it was 920 nM; in the test with KB [3], 1360 nM; in the test on A549 [4], 3.43 µM.

`C=CCN(c1ccc(OC)cc1)c1nc(Cl)ccc1[N+](=O)[O-]`: the GI50 in the test on DU-145 [1] is 2690 nM; in test [2], 3150 nM; with KB [3], 2610 nM; in the test on A549 [4], 3.33 µM.

`CN(c1ccc(OC(F)(F)F)cc1)c1nc(Cl)ccc1[N+](=O)[O-]`: the inhibition of growth at 20 µg/mL (in the test on DU-145 [5]; in [6]; with KB [7]; with A549 [8]) was under 50% throughout.

Turning to `COc1ccc(N(C(C)=O)c2nc(Cl)ccc2[N+](=O)[O-])cc1`, the GI50 with DU-145 [1] came to 11200 nM; in [2], 13900 nM; with KB [3] it was 14300 nM; in the test with A549 [4], 11.8 µM.

As for `COc1ccc(N(C)c2nc(C(F)(F)F)ccc2C(=O)O)cc1`, the inhibition of growth at 20 µg/mL (in the test with DU-145 [5]; in test [6]; with KB [7]; in the test with A549 [8]) was under 50% throughout.

On to `CN(c1ccc(C#N)cc1)c1nc(Cl)ccc1[N+](=O)[O-]`, for which the 50% growth inhibitory concentration (GI50) in the test with DU-145 [1] is 21400 nM; in test [2] it was 27000 nM; in the test with KB [3], 22100 nM; with A549 [4], 24 µM.

On to `COc1ccc(N(C)c2nc(C(F)(F)F)ccc2C#N)cc1`, for which the concentration for 50% growth inhibition (GI50) amounted to 10700 nM in the test with DU-145 [1], 7910 nM in [2], 15300 nM with KB [3] and 7.21 µM in the test with A549 [4].

`CCOC(=O)c1ccc(C(F)(F)F)nc1N(C)c1ccc(OC)cc1`: the GI50 in the test with DU-145 [1] was determined as 1300 nM; in test [2], 1300 nM; in the test with KB [3], 1520 nM; in the test on A549 [4], 1.46 µM.

Turning to `COc1ccc(N(C)c2nc(Cl)ccc2[N+](=O)[O-])cc1`, the GI50 in the test on DU-145 [1] was found to be 1550 nM; in [2], 1860 nM; with KB [3], 1780 nM; with A549 [4], 2.2 µM.

As for `COc1ccc(N(C)c2nc(C(F)(F)F)ccc2-c2nnnn2C)cc1`, the 50% growth inhibitory concentration (GI50) in the test with DU-145 [1] is 1160 nM; in test [2] it was 1260 nM; in the test on KB [3], 1470 nM; in the test on A549 [4], 1.82 µM.
